A selection: hits, their analogues and other compounds. The true share with any hit is near 2.8%.
Wee1 degr inh: inhibitors of human Wee1 degradation; P30291; HeLa Luc-Wee1K328M stability, luciferase luminescence; 100% = proteasome inhibitor MG132 effect; reporter increase, % at 5 µM; 1.2% of 220,000 active;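 active = activation above the mean of all tested compounds plus 3 SD, set per screening run, cut at about 8.8% in these data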;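 note: cells exposed to compound for 20 h before luminescence read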
eIF4E-4G inh: inhibitors of eIF4E and eIF4G interaction in translation initiation | inhibition, % at 21.7 µM | 0.37% of 220,000 active | TR-FRET eIF4E-eIF4GI(517-606) binding, 2 h | P63073+Q04637 | AID 782
RBBP9 inh: blocks human serine hydrolase RBBP9; recombinant RBBP9, FP-Rh probe fluorescence polarization; inhibition, % at 7.94 µM; 0.2% of 220,000 active; AID 1515;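 active = inhibition above the campaign mean of all tested compounds plus 3 SD, cut at about 14% in these data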
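Test system – recombinant human RBBP9 · Input – RBBP9 2.5 µM in dispensing solution, pre-mixing · Medium – Tris buffer pH 8.0, NaCl, Pluronic · Schedule – preincubation 30 min plus labeling 45 min at 25 °C · Measured by – fluorescence polarization · Measure – % inhibition · Controls – DMSO and no-protein wells · Replicates – one well per compound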
NCF1 inh: inhibitors of human p47phox binding. P14598. p47phox/p22phox peptide binding, fluorescence polarization, 2 h. inhibition, % at 24.7 µM. 0.53% of 220,000 active. AID 1274
14-3-3 Bad PPI: disrupts binding of bovine 14-3-3 zeta to phospho-Bad peptide. P63103. TR-FRET 14-3-3zeta/Dy647-pBad peptide displacement, 1 h. inhibition, % at 21.7 µM. 0.71% of 220,000 active;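 active = inhibition above about 70%, limit read from the data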
Numbers stand for hits; i = inactive; nt = no result given; ! = not confirmed by another sample; [ ] = dose if it differs, or a comment.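 Rule for the calls, unless noted: active = inhibition above about 30% (limit read from the data); inactive = the rest.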

SMILES | Wee1 degr inh | eIF4E-4G inh | RBBP9 inh | NCF1 inh | 14-3-3 Bad PPI
CCOC(=O)c1c(NC(=O)COC(=O)Cn2c(C)nc3ccccc32)sc2c1CCCC2 | i | i | i | i | 88
Cc1cn(S(=O)(=O)c2ccccc2[N+](=O)[O-])cn1 | i | i | i | i | i
COCCOC(=O)/C(=C\c1cc(C(C)(C)C)c(O)c(C(C)(C)C)c1)C(C)=O | i | i | i | i | i
Cc1ccccc1C(=O)NNC(=O)CCC(=O)Nc1cccc(Cl)c1C | i | i | i | i | i
N#C/C(=C\c1ccc(-c2ccc([N+](=O)[O-])cc2)o1)C(=O)Nc1nc(-c2cccs2)cs1 | i | 31 | i | i | i
O=C(COC(=O)c1ccccn1)Nc1ccc2c(c1)OCO2 | i | i | i | i | i
CCOc1ccc2cc(C3CC(c4ccco4)=NN3S(=O)(=O)c3ccccc3)c(Cl)nc2c1 (stereo unspecified) | i | i | i | i | i
O=c1[nH][nH]c(=S)n1-c1ccccc1C(F)(F)F | i | i | i | 60 | i
Cc1ccc(S(=O)(=O)n2c3ccc(Cl)cc3c3nc(C)sc32)cc1 | i | i | i | i | i
Cc1nn(-c2ccccc2)c(C)c1/C=N/NC(=O)CSc1nnc(SCc2cccc3ccccc23)s1 | i | i | i | i | i
Cc1cc(=O)n(CC(C)C)c(O)c1C#N | i | i | i | i | 75
O=C(/C=C/c1ccco1)NC(=S)Nc1cc(-c2nc3ccccc3s2)ccc1Cl | i | i | i | i | i
CN1CCc2cccc3c2[C@H]1Cc1ccc(O)c(O)c1-3 | i | i | 27.8 | i | i
COc1ccc(C(C)=O)cc1CSc1nnc(-c2ccc(Cl)cc2)n1-c1ccccc1 | i | i | i | i | i
CCN(C(=O)Cc1ccccc1OC)c1nnc(-c2ccncc2)s1 | i | i | i | i | 79
COc1ccc(C)cc1NC(=O)c1ccccc1NS(=O)(=O)c1ccc(Cl)s1 | i | i | i | i | i
Cc1ccc(NC(=O)CCSc2nc(C)cc(C)n2)cc1 | i | i | i | i | i
CN(C)/C=C/C(=O)c1c(F)cccc1F | i | i | i | i | i
Cc1ccc(NC(=O)CN2C(=O)S/C(=C/c3ccc(-c4cccc(C(=O)O)c4)o3)C2=O)cc1 | i | 43 | i | i | 88
Cn1cc(-c2ccno2)c(C(=O)O)n1 | i | i | i | i | i
Cc1c(CN(C)C(=O)/C=C/c2ccc([N+](=O)[O-])cc2)cnn1C | 8.9 | i | i | i | i
COc1ccc(C(=O)Oc2cccnc2)cc1OC | i | i | i | i | 73.1
Cc1ccc(CNCC2CCCO2)s1 (stereo unspecified) | i | i | i | i | 90.2
O=C(Nc1ccccc1)Nc1ccc(Br)cc1F | i | i | i | i | i
C(=C\c1nc2ccccc2[nH]1)/c1ccccc1 | i | i | i | i | i
SMILES | Wee1 degr inh | eIF4E-4G inh | RBBP9 inh | NCF1 inh | 14-3-3 Bad PPI
CCOc1ccc(N(CC(=O)Nc2c(C)n(C)n(-c3ccccc3)c2=O)S(=O)(=O)c2ccccc2)cc1 | 10.6 | i | i | i | i
C/C(CC(=O)NC12CC3CC(CC(C3)C1)C2)=N\NC(=O)Cc1cccs1 | i | i | i | i | i
O=C(O)c1cc(-c2ccc(/C=C3/SC(=S)N(Cc4ccccc4)C3=O)o2)ccc1Cl | i | 62 | i | i | 100
C=CCN1C(C(=O)c2ccccc2)=C(OC(=O)COc2ccccc2)c2ccccc2S1(=O)=O | i | i | i | i | 77
Cc1ccc(NC(=O)Cn2nnc3ccccc32)cc1 | 10 | i | i | i | i
O=C1Nc2ccc(F)cc2C12Nc1ccccc1-c1nnc(SCc3ccccc3F)nc1O2 (stereo unspecified) | i | nt | i | 43 | nt
Cc1ccc(NCc2ccccc2O)cc1C | 10 | i | i | i | i
CCCc1c(C(=O)Nc2cc(C(C)(C)C)on2)cnn1-c1ccccc1 | 9.8 | i | i | i | i
CSc1ccccc1NC(=O)CN(C)Cc1cccc(Cl)c1 | i | i | i | i | 72
Cn1cc(C(F)(F)F)nc1-c1ccc(OCC(O)CNCCOc2ccc(O)c(C(N)=O)c2)cc1 (stereo unspecified) | nt | i | nt | i | i
O=C(O)c1ccccc1S | 12 | i | i | i | i
COc1ccc(CN2C(=O)/C(=C/c3ccc(-c4ccc(Cl)c(C(=O)O)c4)o3)SC2=S)cc1 | i | 65 | i | i | 77
Oc1ccccc1Nc1nc(NCC2CCCO2)c2ccccc2n1 (stereo unspecified) | i | i | i | i | 77
O=C(NCC1CCCO1)c1onc(CSc2ccccc2)c1C(=O)O (stereo unspecified) | i | i | i | i | 71.7
CCOC(=O)c1c(NC(=O)C2CC2)sc2c1CC(C)(C)OC2 | i | i | i | i | 91.4
CC(O)CNCCNCc1c(OCc2ccccc2)ccc2ccccc12 (stereo unspecified) | i | i | i | i | 77
O=C(NCc1ccco1)/C(=C\c1cccs1)NC(=O)c1cccs1 | i | i | i | i | i
COc1ccc(C(=O)NCC(=O)OCC(=O)c2cc(OC)c(OC)c(OC)c2)cc1OC | i | i | i | i | i
O=C(c1ccco1)N1C(=O)c2cccc3cccc1c23 | i | i | i | 150.2 | i
CCOc1ccc(N(CCCCO)C(=S)NC(=O)c2ccc(C)c(Br)c2)cc1 | i | i | i | i | i
CCn1c(=O)c(-[n+]2ccccc2)c(O)c2ccccc21 | i | i | i | i | 72.2
CCCCNC(=O)CNC(=S)N(Cc1ccccc1F)C1CCCCC1 | 9.1 | i | i | i | i
Cc1cc(C)cc(N2C(=O)CCN(Cc3ccccc3)C2=O)c1 | i | i | i | i | i
Cc1ccc(C(=O)N/N=C\c2ccccn2)cn1 | 11 | i | i | i | i
CC(=O)c1ccc(Oc2ncnc3sccc23)c(CN2CCOCC2)c1 | i | i | i | i | i
SMILES | Wee1 degr inh | eIF4E-4G inh | RBBP9 inh | NCF1 inh | 14-3-3 Bad PPI
O=C(Nc1ccc(S(=O)(=O)Nc2ncccn2)cc1)c1ccc2ncsc2c1 | i | 51 | i | i | 81
COc1ccc(CNC(=O)c2c(O)c3cccc4c3n(c2=O)CCC4)cc1OC | i | i | i | 54 | i
COc1ccc(CC(=O)NCc2ccc3c(c2)cc(C)n3C)cc1OC | i | i | i | i | i
COc1cccc(CC(=O)Nc2ccc(S(=O)(=O)Nc3nc(C)cc(C)n3)cc2)c1 | i | i | i | i | i
Cc1c(N2C(=O)/C(=C\c3ccc(N(C)C)cc3)N(C)C2=S)c(=O)n(-c2ccccc2)n1C | i | i | i | i | i
CC(C)N1C(=O)NC2(c3ccccc3)N(C)C(=O)N(C)C12c1ccccc1 (stereo unspecified) | i | i | i | i | i
CC1OC(OC2C(OC3C(O[C@H]4CC[C@]5(C)C6C=C[C@]78OC[C@@]9(CC[C@@H](C)[C@H](C)C97)[C@H](O)C[C@@]8(C)[C@]6(C)CC[C@H]5C4(C)C)OC(C)C(O)C3O)OC(CO)C(O)C2O)C(O)C(O)C1O (stereo partly specified) | nt | 56 | nt | i | i
Cc1ccccc1-n1cnc2c(sc3nc(N4CCOCC4)c4c(c32)CCCC4)c1=O | i | i | i | i | i
CCn1c2ccccc2c2nc3cc(S(=O)(=O)N4CCOCC4)ccc3nc21 | i | 48 | i | i | i
CCc1ccc2c(c1)C(O)(CC(=O)c1cccs1)C(=O)N2 (stereo unspecified) | 9.8 | i | i | i | i
CC(=O)c1ccc(NC(=O)c2ccc3nc(-c4ccco4)c(-c4ccco4)nc3c2)cc1 | i | 47[fluorescence artefact?] | i | i | i
COc1ccccc1-c1ccc(SCc2ccccc2)nn1 | i | i | i | i | i

Screens: PubChem BioAssay, several laboratories
